From ChEMBL document CHEMBL4024801, “Synthesis and Structure-Activity Relationship (SAR) Studies of Novel Pyrazolopyridine Derivatives as Inhibitors of Enterovirus Replication” (J Med Chem, 2018)

Columns and labels:
[1] = Selectivity index, ratio of CC50 for monkey LLC-MK2 cells to EC50 for Enterovirus A71; assay type: toxicity; conditions: read-out: Ratio CC50/EC50
Procedure, shortened: (§1)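 LLC-MK2 cells in DMEM with 10% FBS were used for both arms. For EC50, cells were infected with EV-A71 at a low MOI giving full CPE in 3–4 days and exposed to 2-fold compound dilutions, in triplicate. For CC50, uninfected cells got 2-fold dilutions for the same period. Both arms were formaldehyde-fixed, crystal violet-stained and read at OD590.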

[2] = Selectivity index, ratio of CC50 for human HeLa-RW cells to EC50 for Poliovirus 1; assay type: toxicity; conditions: read-out: Ratio CC50/EC50
Procedure, shortened: (§2)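 HeLa-RW cells grown in DMEM with penicillin, streptomycin, glutamine and 10% FBS were infected at a low MOI chosen to give full CPE in 3-4 days. Serial 2-fold compound dilutions from DMSO stocks were tested in triplicate. When control CPE was maximal, cells were formaldehyde-fixed, crystal violet-stained and read at OD590. EC50 came from a 7-point curve. CC50 used uninfected cells over the same period.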

[3] = system: Enterovirus A71; assay: Antiviral activity against Enterovirus A71 infected in monkey LLC-MK2 cells assessed as protection against virus-induced cytopathic effect after 3 to 4 days by crystal violet staining-based spectrophotometric method; assay type: functional, cell-based; conditions: Enterovirus A
Procedure, shortened: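 EV-A71 was tested in LLC-MK2 cells grown in DMEM with 10% FBS, penicillin, streptomycin and glutamine, at a low MOI preset to give full CPE in 3–4 days. Compound was dissolved in DMSO and diluted 2-fold, in triplicate. Cells were fixed with formaldehyde when control CPE was maximal, then stained with crystal violet and read at OD590. EC50 came from a 7-point four-parameter or sigmoidal fit.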

[4] = system: Coxsackievirus B3; assay: Antiviral activity against Coxsackievirus B3 infected in human HeLa-RW cells assessed as protection against virus-induced cytopathic effect after 3 to 4 days by crystal violet staining-based spectrophotometric method; assay type: functional, cell-based; conditions: Enterovirus B
Procedure, shortened: (§3)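 HeLa-RW cells grown in DMEM with penicillin, streptomycin, glutamine and 10% FBS. They were infected at a low MOI pre-set to give full CPE in 3-4 days. Compound in DMSO was added as serial 2-fold dilutions (7 points), each in triplicate. When control CPE was maximal, cells were fixed with 4% formaldehyde, stained with 0.25% crystal violet and read at OD590. EC50 came from a four-parameter or sigmoidal fit.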

[5] = system: Poliovirus 1; assay: Antiviral activity against Poliovirus 1 infected in human HeLa-RW cells assessed as protection against virus-induced cytopathic effect after 3 to 4 days by crystal violet staining-based spectrophotometric method; assay type: functional, cell-based; conditions: Enterovirus C; procedure, shortened: as §3
[6] = system: Poliovirus 3; assay: Antiviral activity against Poliovirus 3 infected in human HeLa-RW cells assessed as protection against virus-induced cytopathic effect after 3 to 4 days by crystal violet staining-based spectrophotometric method; assay type: functional, cell-based; conditions: Enterovirus C; procedure, shortened: as §3
[7] = system: LLC-MK2; assay: Cytotoxicity against monkey LLC-MK2 cells after 3 to 4 days by crystal violet staining-based spectrophotometric method; assay type: cell-based, Macaca mulatta; conditions: rhesus monkey
Procedure, shortened: (§4)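 Uninfected cells (HeLa-RW or LLC-MK2, in DMEM with penicillin, streptomycin, glutamine and 10% FBS) were exposed to serial 2-fold compound dilutions for the same period as the CPE assay. They were then fixed with formaldehyde, stained with crystal violet and read by OD590 spectrophotometry to derive CC50. Values are means ± s.d. of 3 experiments, or the average of triplicates in one.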

[8] = Cytotoxicity against human HeLa-RW cells after 3 to 4 days by crystal violet staining-based spectrophotometric method; assay type: cell-based; procedure, shortened: as §4
[9] = Selectivity index, ratio of CC50 for human HeLa-RW cells to EC50 for Coxsackievirus B3; assay type: toxicity; conditions: read-out: Ratio CC50/EC50
Procedure, shortened: as §1, with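 “HeLa-RW” for “LLC-MK2”, “CVB3-H3” for “EV-A71”, “triplicate, with a 7-point fit.” for “triplicate.”, “fixed,” for “formaldehyde-fixed,”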

[10] = Selectivity index, ratio of CC50 for human HeLa-RW cells to EC50 for Poliovirus 3; assay type: toxicity; conditions: read-out: Ratio CC50/EC50; procedure, shortened: as §2

SMILES | selectivity ratio [1] | selectivity ratio [2] | EC50 [3] [µM] | EC50 [4] [µM] | EC50 [5] [µM] | EC50 [6] [µM] | CC50 [7] [µM] | CC50 ([8]; HeLa-RW cells) [µM] | selectivity ratio [9] | selectivity ratio [10] | CC50 ([8]; hela-rw) [µM]
CC(C)n1ncc2c(C(=O)Nc3cccc(S(N)(=O)=O)c3)cc(-c3cccs3)nc21 | 19.2 | 10 | 1.3 | 1.3 | 5 | 5 | 25 | 50 to 200 | 167 | 10 | –
CC(C)n1ncc2c(NC(=O)c3ccc(F)cc3)cc(-c3cccs3)nc21 | 12.5 | – | 4 | 4.7 | > 10 | > 10 | 50 | – | 2.6 | – | 12
CC(C)n1ncc2c(C(=O)Nc3ccncc3)cc(-c3cccs3)nc21 | 15.8 | – | 0.4 | 0.6 | > 10 | > 10 | 6.3 | – | 10 | – | 6
CC(C)n1ncc2c(C(=O)Nc3ccncn3)cc(-c3cccs3)nc21 | 100 | – | 0.5 | 0.6 | > 10 | > 10 | 50 | – | 33.3 | – | 20
CC(C)n1ncc2c(C(=O)Nc3cc(S(N)(=O)=O)ccc3F)cc(-c3cccs3)nc21 | 50 | 2.9 | 0.5 | 0.7 | 6.3 | 6.3 | 25 | – | 25.7 | 2.9 | 18
CC(C)n1ncc2c(C(=O)Nc3ccc(F)cc3)cc(-c3ccsc3)nc21 | > 143 | – | 1.4 | 1.3 | > 25 | > 25 | > 200 | – | 19.2 | – | 25
CC(C)n1ccc2c(C(=O)Nc3cccnc3)cc(-c3cccs3)nc21 | 31.3 | – | 0.8 | 1.3 | > 10 | > 10 | 25 | – | 13.8 | – | 18
CC(C)n1ncc2c(C(=O)Nc3ccccn3)cc(C3CC3)nc21 | 5.3 | – | 4.7 | 4.7 | > 25 | > 25 | 25 | – | 5.3 | – | 25
CNS(=O)(=O)c1cccc(NC(=O)c2cc(-c3cccs3)nc3c2cnn3C(C)C)c1 | 35.7 | – | 0.7 | 0.5 | > 10 | > 10 | 25 | – | 24 | – | 12
CC(C)n1ncc2c(C(=O)Nc3ccccn3)cc(-c3cccs3)nc21 | > 400 | – | 0.5 | 0.8 | > 10 | > 10 | > 200 | – | > 250 | – | > 200
CC(C)n1ncc2c(C(=O)Nc3c(F)cc(F)cc3F)cc(-c3cccs3)nc21 | > 66.7 | – | 3 | 1.8 | > 25 | > 25 | > 200 | – | > 111 | – | > 200
CC(C)n1ncc2c(C(=O)Nc3ccccc3F)cc(-c3cncs3)nc21 | 27 | – | 3.7 | 3.3 | > 25 | > 25 | 100 | – | > 60.6 | – | > 200
CC(C)n1ncc2c(C(=O)Nc3c(F)cccc3F)cc(-c3cccs3)nc21 | > 58.8 | – | 3.4 | 3.2 | > 25 | > 25 | > 200 | – | > 62.5 | – | > 200
CC(C)n1ncc2c(C(=O)Nc3ccc(F)cc3)cc(-c3ccco3)nc21 | > 76.9 | – | 2.6 | 2.4 | > 25 | > 25 | > 200 | – | > 83 | – | > 200
CC(C)n1ncc2c(C(=O)Nc3ccc(F)c(S(N)(=O)=O)c3)cc(-c3cccs3)nc21 | 62.5 | – | 0.8 | 1.1 | > 10 | > 10 | 50 | – | > 182 | – | > 200
CC(C)n1ncc2c(C(=O)Nc3ccccn3)cc(-c3ccsc3)nc21 | 31.3 | – | 0.8 | 1.2 | > 10 | > 10 | 25 | – | 15 | – | 18
CC(C)n1ncc2c(C(=O)Nc3cccc(S(=O)(=O)N(C)C)c3)cc(-c3cccs3)nc21 | > 250 | – | 0.8 | 1 | > 10 | > 10 | > 200 | – | 12 | – | 12
CC(C)n1ncc2c(C(=O)Nc3cc(F)ccc3F)cc(-c3cccs3)nc21 | 28.6 | – | 3.5 | 2.7 | > 25 | > 25 | 100 | – | > 74.1 | – | > 200
CC(C)n1ncc2c(C(=O)Nc3ccc(S(C)(=O)=O)cc3)cc(-c3cccs3)nc21 | 100 | – | 0.5 | 1 | > 10 | > 10 | 50 | – | 200 | – | 200
CC(C)n1ncc2c(C(=O)Nc3ccc(F)cc3)cc(C3CC3)nc21 | 3.9 | – | 3.2 | 3.3 | > 25 | > 25 | 12.5 | – | 3 | – | 10
CC(C)n1ncc2c(C(=O)N3CCc4cccnc43)cc(-c3cccs3)nc21 | 4 | – | 12.5 | 9.4 | > 10 | > 10 | 50 | – | 4 | – | 37.5
CC(C)n1ncc2c(C(=O)Nc3ccc(F)cc3F)cc(-c3cccs3)nc21 | > 125 | – | 1.6 | 1.4 | > 25 | > 25 | > 200 | – | > 143 | – | > 200
CC(C)n1ncc2c(C(=O)Nc3cccc(F)c3)cc(-c3cccs3)nc21 | > 83.3 | – | 2.4 | 0.8 | > 25 | > 25 | > 200 | – | > 250 | – | > 200
CC(C)n1ncc2c(C(=O)Nc3ncccn3)cc(-c3cccs3)nc21 | 150 | – | 0.5 | 0.6 | > 10 | > 10 | 75 | – | 62.5 | – | 37.5
CC(C)n1ncc2c(C(=O)Nc3cccnc3)cc(-c3ccsc3)nc21 | 15.4 | – | 2.4 | 0.6 | > 10 | > 10 | 37 | – | 30 | – | 18
